The results in this text go back to ChEMBL document CHEMBL1142238, “Highly efficient ligands for dihydrofolate reductase from Cryptosporidium hominis and Toxoplasma gondii inspired by structural analysis” (J Med Chem, 2007).

One test has as its target T1, Bifunctional dihydrofolate reductase-thymidylate synthase (Toxoplasma gondii) (UniProt Q07422).
T1 sequence (whole entry): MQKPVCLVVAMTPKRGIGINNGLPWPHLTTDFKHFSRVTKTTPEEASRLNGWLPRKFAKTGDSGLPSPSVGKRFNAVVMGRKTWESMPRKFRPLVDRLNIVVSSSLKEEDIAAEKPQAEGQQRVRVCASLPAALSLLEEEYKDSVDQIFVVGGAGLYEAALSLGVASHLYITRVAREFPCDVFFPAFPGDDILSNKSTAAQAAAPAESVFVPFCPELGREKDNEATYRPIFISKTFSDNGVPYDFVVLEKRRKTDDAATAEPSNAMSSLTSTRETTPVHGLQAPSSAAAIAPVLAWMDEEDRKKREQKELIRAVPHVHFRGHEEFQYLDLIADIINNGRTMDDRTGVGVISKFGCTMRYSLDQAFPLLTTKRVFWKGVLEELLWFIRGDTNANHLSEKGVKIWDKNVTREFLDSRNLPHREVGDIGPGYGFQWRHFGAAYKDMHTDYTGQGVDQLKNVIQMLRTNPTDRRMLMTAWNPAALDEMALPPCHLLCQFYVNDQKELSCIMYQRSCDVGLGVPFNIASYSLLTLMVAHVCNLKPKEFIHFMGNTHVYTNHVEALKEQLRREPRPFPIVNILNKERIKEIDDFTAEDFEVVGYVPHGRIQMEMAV
Description: Ligand efficiency at Toxoplasma gondii DHFR-TS relative to TMP.
`COc1cc(CC#Cc2c(C)nc(N)nc2N)cc(OC)c1OC`: the Activity is 0.35.

In the case of `COc1cc(CC#Cc2cnc(N)nc2N)cc(OC)c1OC`, the Activity came out at 0.28.

With `COc1cc([C@@H](C)C#Cc2c(C)nc(N)nc2N)cc(OC)c1OC`, the Activity stood at 0.49.

For a further test, the system named is Cryptosporidium hominis. Nature of the test: Ligand efficiency at Cryptosporidium hominis DHFR-TS. The procedure, abridged: (§1)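 Computed from the enzyme IC50 substituted for Kd: ΔG = (1.99 cal K^-1 mol^-1)(300 K)(ln IC50)(0.001 kcal/cal), divided by the number of non-hydrogen atoms.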
`COc1cc(CC#Cc2c(C)nc(N)nc2N)cc(OC)c1OC` showed an Activity of 0.29.

The molecule `COc1cc(Cc2cnc(N)nc2N)cc(OC)c1OC` showed an Activity of 0.32.

Molecule `COc1cc([C@@H](C)C#Cc2c(C)nc(N)nc2N)cc(OC)c1OC` showed an Activity of 0.41.

`CN(Cc1cnc2nc(N)nc(N)c2n1)c1ccc(C(=O)N[C@@H](CCC(=O)O)C(=O)O)cc1` [METHOTREXATE] showed an Activity of 0.32.

Another test addresses T2, Bifunctional dihydrofolate reductase-thymidylate synthase (Toxoplasma gondii, UniProt Q07422).
T2 sequence (Q07422 whole entry): T1 sequence (whole entry)
Description: Inhibition of Toxoplasma gondii DHFR-TS.
A word on the IC50: it is the point on the concentration scale where inhibition reaches its midpoint. Lower therefore signals inhibition by little substance. In turn, `COc1cc(CC#Cc2c(C)nc(N)nc2N)cc(OC)c1OC` came in with an IC50 of 0.88 µM.

For `COc1cc(C(C)C#Cc2cnc(N)nc2N)cc(OC)c1OC` (stereo unspecified), half-maximal inhibition (IC50) was put at 3.1 µM.

In turn, `COc1cc(CC#Cc2cnc(N)nc2N)cc(OC)c1OC` gave an IC50 of 21.7 µM.

As to `COc1cc(C(O)C#Cc2c(C)nc(N)nc2N)cc(OC)c1OC` (stereo unspecified), the concentration for half-maximal inhibition (IC50) was 9.1 µM.

For the molecule `COc1cc(C(C#Cc2cnc(N)nc2N)OC)cc(OC)c1OC` (stereo unspecified), the IC50 was 9.8 µM.

In turn, `COc1cc(C(C)C#Cc2c(C)nc(N)nc2N)cc(OC)c1OC` (stereo unspecified) registered a 50% inhibitory concentration (IC50) of 0.12 µM. Against the preceding molecule, the IC50 is about 82-fold lower.

For `COc1cc(C(C#Cc2c(C)nc(N)nc2N)OC)cc(OC)c1OC` (stereo unspecified), the half-inhibitory concentration (IC50) amounted to 0.55 µM.

Molecule `COc1cc(CCc2cnc(N)nc2N)cc(OC)c1OC` registered an IC50 of 90.2 µM.

For the molecule `COc1cc([C@@H](C)C#Cc2c(C)nc(N)nc2N)cc(OC)c1OC`, it took 0.0014 µM to reach half-maximal inhibition (IC50).

In turn, `COc1cc([C@H](C)C#Cc2c(C)nc(N)nc2N)cc(OC)c1OC` showed a half-maximal inhibitory concentration (IC50) of 0.013 µM.

Test system in a further test: not listed separately
Description: Inhibition of Cryptosporidium hominis DHFR-TS expressed in Escherichia coli.
As for `COc1cc(CC#Cc2c(C)nc(N)nc2N)cc(OC)c1OC`, the IC50 turned out to be 10.2 µM. This lies in the double-digit micromolar range.

As to `COc1cc(/C=C/c2cnc(N)nc2N)cc(OC)c1OC`, the IC50 was above 1000 µM.

Turning to `COc1cc(CC#Cc2cnc(N)nc2N)cc(OC)c1OC`, the IC50 was 86.1 µM.

Regarding `COc1cc(C(O)C#Cc2c(C)nc(N)nc2N)cc(OC)c1OC` (stereo unspecified), the IC50 came to 141 µM. This IC50 is about 1.6-fold higher than that of the molecule before.

`COc1cc(C(C#Cc2cnc(N)nc2N)OC)cc(OC)c1OC` (stereo unspecified) returned a concentration for half-maximal inhibition (IC50) of 133 µM.

The molecule `COc1cc(C(C)C#Cc2c(C)nc(N)nc2N)cc(OC)c1OC` (stereo unspecified) came in with a concentration for half-maximal inhibition (IC50) of 0.169 µM.

As for `COc1cc(C(C#Cc2c(C)nc(N)nc2N)OC)cc(OC)c1OC` (stereo unspecified), the IC50 came out at 5 µM.

With `COc1cc(C(O)C#Cc2cnc(N)nc2N)cc(OC)c1OC` (stereo unspecified), half-maximal inhibition (IC50) was put at 194 µM.

Regarding `COc1cc(CCc2cnc(N)nc2N)cc(OC)c1OC`, the IC50 was above 1000 µM.

Molecule `COc1cc([C@@H](C)C#Cc2c(C)nc(N)nc2N)cc(OC)c1OC` had a half-inhibitory concentration (IC50) of 0.038 µM.

`COc1cc([C@H](C)C#Cc2c(C)nc(N)nc2N)cc(OC)c1OC` registered an IC50 of 1.91 µM.

On to `CN(Cc1cnc2nc(N)nc(N)c2n1)c1ccc(C(=O)N[C@@H](CCC(=O)O)C(=O)O)cc1` [METHOTREXATE], for which half-maximal inhibition (IC50) required 0.023 µM.

A further test concerns Cryptosporidium hominis. Description: Ligand efficiency at Cryptosporidium hominis DHFR-TS relative to TMP.
The molecule `COc1cc(CC#Cc2c(C)nc(N)nc2N)cc(OC)c1OC` displayed an Activity of 0.29.

In the case of `COc1cc(CC#Cc2cnc(N)nc2N)cc(OC)c1OC`, the Activity came out at 0.24.

As for `COc1cc([C@@H](C)C#Cc2c(C)nc(N)nc2N)cc(OC)c1OC`, the Activity was determined as 0.41.

A further test deals with T1, Bifunctional dihydrofolate reductase-thymidylate synthase (Toxoplasma gondii). Description: Ligand efficiency at Toxoplasma gondii DHFR-TS. The procedure, abridged:
as §1
Regarding `COc1cc(CC#Cc2c(C)nc(N)nc2N)cc(OC)c1OC`, the Activity came out at 0.35.

As for `COc1cc(Cc2cnc(N)nc2N)cc(OC)c1OC`, the Activity was found to be 0.33.

Turning to `COc1cc([C@@H](C)C#Cc2c(C)nc(N)nc2N)cc(OC)c1OC`, the Activity amounted to 0.49.

As to `CN(Cc1cnc2nc(N)nc(N)c2n1)c1ccc(C(=O)N[C@@H](CCC(=O)O)C(=O)O)cc1` [METHOTREXATE], the Activity turned out to be 0.33.
